Experimental data: the array DNA melting data of Ke et al. (doi:10.1101/2024.01.08.574731)

What was measured:
[1] = folding enthalpy; higher = less favourable; fluorescence melt of hairpins on a sequencing array, two-state fit; settings: sodium 0.088 M
Procedure, shortened: (§1)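 Folding enthalpy and melting temperature come from bootstrapped two-state fits to Cy3 fluorescence of library hairpins carrying annealed Cy3 and quencher oligos on a sequenced MiSeq flow cell. Imaging was done in 50 mM Na-HEPES pH 8.0, 25 mM NaCl, stepping by 2.5 °C up to 60 °C, and signals were normalised to pre-quench Cy3 and to control constructs. Results of four replicates were combined by inverse variance, and fitted temperatures were raised by 9.35 °C to match UV melts.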

[2] = melting temperature; fluorescence melt of hairpins on a sequencing array, two-state fit, raised by 9.35 °C to match UV melts; settings: sodium 0.088 M
Procedure, shortened: as §1

Row | Sequence | folding enthalpy [1] [kcal/mol] | Tm [2] [°C]
1 | GATTAGCGAAAGCTTATC (((.(((....))).))) | -20.5 | 39.1
2 | GATTATGGAAACATAATC (((((((....))))))) | -38.2 | 49.1
3 | GATTATGGAAACGTAATC (((((.(....).))))) | -36.5 | 35.6
4 | GATTCACGAAAGTGCATC (((.(((....))).))) | -26.4 | 40.2
5 | GATTCACGAAAGTGGATC (((.(((....))).))) | -39.1 | 52.5
6 | GATTCAGGAAACTGGATC (((.(((....))).))) | -36.7 | 41.9
7 | GATTCCGAAAGGAAAATC ((((((....)))..))) | -14 | 32.3
8 | GATTCCGAAAGGATATC ((((((....))).))) | -20.7 | 39.5
9 | GATTCCGGAAACGGAACC (.(((((....))))).) | -13.6 | 40.1
10 | GATTCGCGAAAGCGGATC (((.(((....))).))) | -27.7 | 60.5
11 | GATTGACGAAAGTCGATC (((.(((....))).))) | -29.6 | 54.2
12 | GATTGAGAAATCAATC ((((((....)))))) | -25.9 | 45.5
13 | GATTGCCGAAAGGCATC (((.(((....)))))) | -10.3 | 44.6
14 | GATTGCCGAAAGGCGATC (((.(((....))).))) | -28.4 | 61.9
15 | GATTGCGAAAGCAAGATC ((((((....)))..))) | -14.8 | 50.2
16 | GATTGCGAAAGCACAATC ((((((....)))..))) | -10.8 | 32.7
17 | GATTGCGAAAGCACGATC ((((((....)))..))) | -7.93 | 28.7
18 | GATTTACGAAAGTAATC (((.(((....)))))) | -17.8 | 32
19 | GATTTAGAAATAAATC ((((((....)))))) | -18.8 | 34.4
20 | GATTTCCGAAAGGACATC (((.(((....))).))) | -27.1 | 38
21 | GATTTCGGAAACGAAACC (.(((((....))))).) | -19.6 | 35.8
22 | GATTTGAAAAAATC (((((....))))) | -13.9 | 34
23 | GATTTGCGAAAGCAATC (((.(((....)))))) | -12.6 | 40.3

Row | Sequence | folding enthalpy [1] [kcal/mol] | Tm [2] [°C]
24 | GATTTTGGAAACAAAACC (.(((((....))))).) | -24.9 | 29.6
25 | GATTTTGGAAACAAAATC (((((((....))))))) | -46.4 | 51.7
26 | GCAAAACCGAAAGGTTGC (((..(((....)))))) | -17.7 | 50
27 | GCAAACCGAAAGGTCTGC (((.(((....))).))) | -29.8 | 49.8
28 | GCAAAGCGAAAGCACTGC (((..((....))..))) | -13.7 | 37.7
29 | GCAAAGCGAAAGCATGGC ((.(.((....)).).)) | -10.3 | 38.3
30 | GCAAAGCGAAAGCATTGC ((((.((....)).)))) | -21.1 | 58.9
31 | GCAAAGCGAAAGCCGTGC (((..((....))..))) | -11.4 | 39.9
32 | GCAAAGCGAAAGCCTGGC ((.(.((....)).).)) | -8.7 | 35
33 | GCAAAGCGAAAGCGGTGC (((..((....))..))) | -19.8 | 61.7
34 | GCAAAGCGAAAGCGTCGC ((.(.((....)).).)) | -23.7 | 60.2
35 | GCAAAGCGAAAGCTCAGC ((..(((....)))..)) | -10.8 | 33.6
36 | GCAAAGCGAAAGCTCGGC ((..(((....)))..)) | -16.6 | 36.5
37 | GCAAAGCGAAAGCTGCGC ((..(((....)))..)) | -28.5 | 64.3
38 | GCAAAGCGAAAGCTTAGC ((.((((....)))).)) | -19 | 57.2
39 | GCAAATACGAAAGTATGC (((..(((....)))))) | -21.6 | 38.7
40 | GCAAATGAAAATTTGC ((((((....)))))) | -45.3 | 52.3
41 | GCAAATGGAAACATTTGC (((((((....))))))) | -40.9 | 61.8
42 | GCAACACGAAAGTGATGC (((.(((....))).))) | -38.9 | 59
43 | GCAACACGAAAGTGGTGC (((.(((....))).))) | -32.2 | 68.6
44 | GCAACAGGAAACTGTTAC (.(((((....))))).) | -16.7 | 34
45 | GCAACCCCGAAAGGGTGC (((..(((....)))))) | -19.2 | 55.8
